This is an account of results in ChEMBL document CHEMBL1811784, “Synthesis and SERCA activities of structurally simplified cyclopiazonic acid analogues” (Bioorg Med Chem, 2011).

This assay in a line: Inhibition of Heliothis virescens SERCA expressed in Sf9 cells assessed as ATP depletion measured after 60 mins by luciferin/luciferase coupled reporter gene assay. An outline of the steps: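 Microsomal membranes from Sf9 cells coinfected with baculovirus carrying full-length H. virescens SERCA (aa 2-1000), MOI 0.3, harvested after 3 days. 0.4 µg/mL enzyme with 0.05 mM ATP, inhibitor 3.2 nM–50 µM final, MOPS pH 7.5 buffer with Mg2+, Ca2+/EGTA, A23187. Remaining ATP read by luciferin/luciferase luminescence. Quadruplicates, normalized, sigmoid fit for IC50. Luciferase-only counterscreen run without SERCA.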
In general terms: A reporter such as luciferase makes a cellular process visible.
For orientation: IC50 means the point on the concentration scale where inhibition reaches its midpoint. Consider `C/C(O)=C1\C(=O)[C@H]2[C@H]3c4c[nH]c5cccc(c45)C[C@H]3C(C)(C)N2C1=O`, for which the concentration for half-maximal inhibition (IC50) came to 0.5 µM.
Turning to `C/C(O)=C1\C(=O)[C@@H]2[C@H]3c4c[nH]c5cccc(c45)C[C@@H]3C(C)(C)N2C1=O`, the concentration for half-maximal inhibition (IC50) was determined as 5 µM.
Then `COC(=O)[C@H]1NC(C)(C)[C@@H]2Cc3cccc4[nH]cc(c34)[C@H]12`, with > 50 µM.
The value for `CC(C)(C)c1cc(O)c(C(C)(C)C)cc1O` was 0.13 µM.
Turning to `CC(O)=C1C(=O)C2Cc3ccccc3C(C)(C)N2C1=O` (mixture of isomers), the IC50 is 6.3 µM.
Regarding `CC(O)=C1C(=O)C2c3ccccc3C(C)(C)N2C1=O` (mixture of isomers), the IC50 is > 50 µM.
As for `CC(O)=C1C(=O)[C@H]2[C@H]3CCCC[C@H]3C(C)(C)N2C1=O` (mixture of isomers), the IC50 turned out to be 19.9 µM.
The value for `CC(O)=C1C(=O)[C@@H]2[C@H]3CCCC[C@H]3C(C)(C)N2C1=O` (mixture of isomers) was 0.63 µM; that for `CC(O)=C1C(=O)N2c3ccccc3C(C)(C)N2C1=O` (mixture of isomers) was 40 µM.
In the case of `CC(O)=C1C(=O)N2[C@H]3CCCC[C@H]3C(C)(C)N2C1=O` (mixture of isomers), the IC50 turned out to be 40 µM.
On to `CC(=O)C1=C(O)[C@@H]2[C@H]3c4c[nH]c5cccc(c45)C[C@H]3C(C)(C)N2C1=O` [CYCLOPIAZONIC ACID], for which the IC50 came out at 0.01 µM.
Take `C/C(O)=C1\C(=O)[C@@H]2[C@H]3[C@@H]4C(=O)N(C)c5cccc(c54)C[C@H]3C(C)(C)N2C1=O` [SPERADINE A]: the IC50 came to 8 µM.
